Reference: ChEMBL document CHEMBL2029342, “Design and synthesis of gambogic acid analogs as potent cytotoxic and anti-inflammatory agents” (Bioorg Med Chem Lett, 2012)
≈ marks a conversion by molar mass, not a printed value.

Key:
A549 = assay: Cytotoxicity against human A549 cells by MTT assay; type: functional, cell-based
In short: (§1)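 MTT colorimetric assay of cell viability. IC50 is expressed in μg/mL as the mean of 3 determinations.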

[1] = Antiinflammatory activity in human neutrophils assessed as inhibition of fMLP/CB-induced elastase release using MeO-Suc-Ala-Ala-Pro-Val-MC as substrate at 10 ug/mL by spectrophotometry; type: functional; details: Neutrophil
In short: (§2)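 Human neutrophils stimulated with fMLP/CB; superoxide anion generation and elastase release were measured. IC50 is the concentration giving 50% inhibition. Where 50% inhibition was not reached at any tested dose, % inhibition at 10 μg/mL is reported. Mean ± S.E.M., n = 3-5.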

DU-145 = assay: Cytotoxicity against human DU145 cells by MTT assay; type: functional, cell-based; in short: as §1
[2] = Antiinflammatory activity in human neutrophils assessed as inhibition of fMLP/CB-induced superoxide anion generation after 15 mins by cytochrome c reduction assay; type: functional, cell-based; details: Neutrophil, 0.25 h; in short: as §2
[3] = Cytotoxicity against human KBVIN cells by MTT assay; type: functional, cell-based; in short: as §1
KB = assay: Cytotoxicity against human KB cells by MTT assay; type: functional, cell-based; in short: as §1
[4] = Antiinflammatory activity in human neutrophils assessed as inhibition of fMLP/CB-induced superoxide anion generation at 10 ug/mL after 15 mins by cytochrome c reduction assay; type: functional; details: Neutrophil, 0.25 h; in short: as §2
[5] = Antiinflammatory activity in human neutrophils assessed as inhibition of elastase release using MeO-Suc-Ala-Ala-Pro-Val-MC as substrate at 10 ug/mL by spectrophotometry in the absence of fMLP/CB; type: functional; details: Neutrophil
[6] = Antiinflammatory activity in human neutrophils assessed as inhibition of induced superoxide anion generation at 10 ug/mL after 15 mins by cytochrome c reduction assay in the absence of fMLP/CB; type: functional; details: Neutrophil, 0.25 h
Neutrophil = assay: Ratio of PMSF IC50 to compound IC50 for antiinflammatory activity in human neutrophils assessed as inhibition of fMLP/CB-induced elastase release; type: functional
[7] = Antiinflammatory activity in human neutrophils assessed as inhibition of fMLP/CB-induced elastase release using MeO-Suc-Ala-Ala-Pro-Val-MC as substrate by spectrophotometry; type: functional, cell-based; details: Neutrophil; in short: as §2
[8] = Antiinflammatory activity in human neutrophils pretreated with cytochalasin B assessed as inhibition of fMLP/CB-induced superoxide anion generation after 15 mins by cytochrome c reduction assay; type: functional, cell-based; details: Neutrophil; in short: as §2

IC50 [2] | IC50 [7] | IC50 [8] | Structure (SMILES) | IC50 (A549) | inhibition at 10 µg/mL [1] | IC50 (DU-145) | IC50 [3] | IC50 (KB) | inhibition at 10 µg/mL [4] | inhibition at 10 µg/mL [5] | inhibition at 10 µg/mL [6] | Ratio IC50 (Neutrophil)
5.84 µg/mL (≈ 23.9 µM) |  |  | O=c1c2ccc(O)cc2oc2cc(O)cc(O)c12 | > 10 µg/mL | 16% | > 10 µg/mL | > 10 µg/mL |  |  |  |  | 
 |  |  | CC1(C)Oc2cc(O)c3c(=O)c4ccc(O)cc4oc3c2C(O)C1O (configuration not stated) | 9.9 µg/mL (≈ 28.8 µM) | 6.37% | 6.7 µg/mL (≈ 19.5 µM) | 0.8 µg/mL (≈ 2.32 µM) | > 10 µg/mL | 8.63% |  |  | 
 |  |  | CC(C)=CCOc1ccc2c(=O)c3c(OCC=C(C)C)cc(OCC=C(C)C)cc3oc2c1 | > 10 µg/mL | 54.9% | 6.3 µg/mL (≈ 14 µM) | > 10 µg/mL |  | 64.3% |  |  | 
 |  |  | COc1ccc2c(=O)c3c(O)cc(O)cc3oc2c1 | > 10 µg/mL | 23.6% | > 10 µg/mL | > 10 µg/mL |  | 45.2% |  |  | 
20.2 µg/mL (≈ 64.7 µM) |  |  | CC(C)=CCOc1cc(O)c2c(=O)c3ccc(O)cc3oc2c1 | 6.9 µg/mL (≈ 22.1 µM) | 4.21% | 3.7 µg/mL (≈ 11.8 µM) | 5.3 µg/mL (≈ 17 µM) |  |  |  |  | 
 |  |  | CC(C)=CCOc1ccc2c(=O)c3c(O)c(CC=C(C)C)c(OCC=C(C)C)cc3oc2c1 | 7.9 µg/mL (≈ 17.6 µM) | 7.56% | 4.3 µg/mL (≈ 9.59 µM) | 7.5 µg/mL (≈ 16.7 µM) |  | 10.1% |  |  | 
 |  |  | CC(C)=CCc1c(O)c(CC=C(C)C)c2oc3cc(O)ccc3c(=O)c2c1O | 6.4 µg/mL (≈ 16.8 µM) |  | 3.9 µg/mL (≈ 10.3 µM) | 6.7 µg/mL (≈ 17.6 µM) |  |  | 102% | 101% | 
 | 0.49 µg/mL (≈ 1.29 µM) | 35.6 µg/mL (≈ 94.1 µM) | CC(C)=CCCC1(C)C=Cc2c(cc(O)c3c(=O)c4ccc(O)cc4oc23)O1 (configuration not stated) | 5.1 µg/mL (≈ 13.5 µM) |  | 5.2 µg/mL (≈ 13.7 µM) | 5.7 µg/mL (≈ 15.1 µM) | 5.3 µg/mL (≈ 14 µM) |  |  |  | 200
4.3 µg/mL (≈ 10.4 µM) | 5.75 µg/mL (≈ 13.9 µM) |  | CC(C)=CCCC1(C)Oc2cc3oc4cc(O)ccc4c(=O)c3c(O)c2C(O)C1O (configuration not stated) | > 10 µg/mL |  | > 10 µg/mL | > 10 µg/mL | > 10 µg/mL |  |  |  | 15
 |  |  | CC(C)=CCc1c(O)cc2oc3cc(O)ccc3c(=O)c2c1O | 6.2 µg/mL (≈ 19.9 µM) | 56.3% | 3.8 µg/mL (≈ 12.2 µM) | 5.4 µg/mL (≈ 17.3 µM) |  | 45.2% |  |  | 
2.49 µg/mL (≈ 7.23 µM) |  |  | CC1(C)Oc2cc3oc4cc(O)ccc4c(=O)c3c(O)c2C(O)C1O (configuration not stated) | 5.9 µg/mL (≈ 17.1 µM) | 35.3% | 5.4 µg/mL (≈ 15.7 µM) | 6.8 µg/mL (≈ 19.7 µM) | 6.3 µg/mL (≈ 18.3 µM) |  |  |  | 
3.97 µg/mL (≈ 12.8 µM) |  |  | CC1(C)C=Cc2c(cc(O)c3c(=O)c4ccc(O)cc4oc23)O1 | 5.8 µg/mL (≈ 18.7 µM) | 18.4% | 5.1 µg/mL (≈ 16.4 µM) | 0.9 µg/mL (≈ 2.9 µM) | 4.8 µg/mL (≈ 15.5 µM) |  |  |  | 
 |  |  | CC(C)=CCC[C@]1(C)C=Cc2c(O)c3c(c(CC=C(C)C)c2O1)O[C@]12C(=C[C@@H]4C[C@H]1C(C)(C)O[C@@]2(C/C=C(/C)C(=O)O)C4=O)C3=O [GAMBOGIC ACID] | 0.5 µg/mL (≈ 0.795 µM) |  | 0.3 µg/mL (≈ 0.477 µM) | 0.4 µg/mL (≈ 0.636 µM) | 0.3 µg/mL (≈ 0.477 µM) |  |  |  | 
0.46 µg/mL (≈ 1.48 µM) | 0.64 µg/mL (≈ 2.06 µM) |  | CC1(C)C=Cc2c(cc3oc4cc(O)ccc4c(=O)c3c2O)O1 | 5.8 µg/mL (≈ 18.7 µM) |  | 4.4 µg/mL (≈ 14.2 µM) | 5.5 µg/mL (≈ 17.7 µM) | 4.6 µg/mL (≈ 14.8 µM) |  |  |  | 15
 |  |  | COc1ccc2c(=O)c3c(O)cc(OC)cc3oc2c1 | > 10 µg/mL | 26.5% | > 10 µg/mL | > 10 µg/mL |  | 31.3% |  |  | 
 |  |  | CC(=O)O[C@H]1C(=O)[C@@]2(C)[C@H]([C@H](OC(=O)c3ccccc3)[C@]3(O)C[C@H](OC(=O)[C@H](O)[C@@H](NC(=O)c4ccccc4)c4ccccc4)C(C)=C1C3(C)C)[C@]1(OC(C)=O)CO[C@@H]1C[C@@H]2O [PACLITAXEL] |  |  | 0.0024 µg/mL (≈ 0.00281 µM) | 0.0011 µg/mL (≈ 0.00129 µM) | 0.0016 µg/mL (≈ 0.00187 µM) |  |  |  | 
 |  |  | CC(C)=CCc1c(O)cc2oc3c(CC=C(C)C)c(O)ccc3c(=O)c2c1O | 5 µg/mL (≈ 13.1 µM) | 67.2% | 2.8 µg/mL (≈ 7.36 µM) | 4.4 µg/mL (≈ 11.6 µM) |  | 31.6% |  |  | 
 |  |  | CC(C)=CCOc1ccc2c(=O)c3c(O)cc(OCC=C(C)C)cc3oc2c1 | 9.3 µg/mL (≈ 24.4 µM) | 13.3% | > 10 µg/mL | > 10 µg/mL |  | 5.32% |  |  | 
5.43 µg/mL (≈ 14.3 µM) | 8.75 µg/mL (≈ 23.1 µM) |  | CC(C)=CCCC1(C)C=Cc2c(cc3oc4cc(O)ccc4c(=O)c3c2O)O1 (configuration not stated) | 6.6 µg/mL (≈ 17.4 µM) |  | 6.2 µg/mL (≈ 16.4 µM) | 6 µg/mL (≈ 15.9 µM) | 6.2 µg/mL (≈ 16.4 µM) |  |  |  | 15
2.56 µg/mL (≈ 6.21 µM) | 8.46 µg/mL (≈ 20.5 µM) |  | CC(C)=CCCC1(C)Oc2cc(O)c3c(=O)c4ccc(O)cc4oc3c2C(O)C1O (configuration not stated) | > 10 µg/mL |  | > 10 µg/mL | > 10 µg/mL | > 10 µg/mL |  |  |  | 15

Structure (SMILES) | IC50 [2] | IC50 [7] | IC50 [8] | IC50 (A549) | inhibition at 10 µg/mL [1] | IC50 (DU-145) | IC50 [3] | IC50 (KB) | inhibition at 10 µg/mL [4] | inhibition at 10 µg/mL [5] | inhibition at 10 µg/mL [6] | Ratio IC50 (Neutrophil)
O=S(=O)(F)Cc1ccccc1 [PHENYLMETHYLSULFONYLFLUORIDE] |  | 131 µg/mL (≈ 752 µM) |  |  |  |  |  |  |  |  |  | 
c1ccc2c(c1)[I+]c1ccccc1-2 [DIPHENYLENEIODONIUM] | 0.7 µg/mL |  |  |  |  |  |  |  |  |  |  | 
